Consider 29 compounds from ChEMBL document CHEMBL1144191, “Synthesis and evaluation of a spiro-isobenzofuranone class of histamine H3 receptor inverse agonists” (Bioorg Med Chem Lett, 2008).

Data set [1] addresses Histamine H3 receptor (Homo sapiens, UniProt Q9Y5N1). Kind of data set: Inverse agonist activity at human cloned histamine H3 receptor assessed as inhibition of (R)-alpha-methylhistamine-induced [35S]GTPgammaS binding. It counts as functional. In a few lines:
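[35S]GTPγS binding assay in membranes isolated from cells transfected with cloned human H3 receptors.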

A short description of data set [2]: Metabolic stability in cryopreserved rat hepatocytes assessed as hepatic clearance by serum incubation method. The class given is ADME, cell-based, Liver, Hepatocyte. The essentials: (§1)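 Hepatic clearance estimated by the serum incubation method in human and rat hepatocytes, expressed as mL/min/kg.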
Data set [3] is described as follows: Plasma concentration in Sprague-Dawley rat at 1 mg/kg, iv after 10 mins. The class given is ADME, organism-based. Details: dose 1 mg/kg, route intravenous. Particulars: read-out: Drug uptake. The essentials:
(§2)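 SD rats, n = 3 (mean), dosed iv at 1 mg/kg. Plasma, brain and CSF levels measured 10 min after dosing; brain expressed as nmol/g, plasma and CSF as µM.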

A short description of data set [4]: Plasma clearance in Sprague-Dawley rat at 1 mg/kg, iv. It counts as ADME, organism-based. Further details: dose 1 mg/kg, route intravenous. The essentials:
(§3)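 Sprague-Dawley rats, n = 3, mean values reported; dosed iv at 1 mg/kg or orally at 3 mg/kg. Parameters derived from the plasma profile: half-life, Vdss, plasma clearance (iv), Tmax, Cmax and oral bioavailability (po).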

Data set [5] deals with Histamine H4 receptor (Homo sapiens, UniProt Q9H3N8). Kind of data set: Inhibition of histamine H4 receptor.
Data set [6] relates to LLC-PK1. The data set can be described thus: Ratio of permeability from basolateral to apical over apical to basolateral side of pig LLC-PK1 cells transfected with mouse MDR1a by P-gp transport assay. The class given is ADME, cell-based, Sus scrofa. In a few lines:
(§4)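 Transcellular transport measured across LLC-PK1 cell monolayers transfected with human MDR1 or mouse mdr1a. Ratio computed as (B-to-A)/(A-to-B) permeability; mean of n ≥ 3. Ratio above 3.0 taken to indicate a P-gp substrate.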

Data set [7] deals with Brain. Kind of data set: Drug concentration in Sprague-Dawley rat brain at 1 mg/kg, iv after 10 mins. It counts as ADME, organism-based. Details: dose 1 mg/kg, route intravenous. Particulars: in vivo. In a few lines:
as §2

Data set [8] can be described thus: Metabolic stability in cryopreserved human hepatocytes assessed as hepatic clearance by serum incubation method. It counts as ADME, cell-based, Liver, Hepatocyte. The essentials:
as §1

A short description of data set [9]: Drug concentration in Sprague-Dawley rat cerebrospinal fluid at 1 mg/kg, iv after 10 mins. It counts as ADME, organism-based. Further details: dose 1 mg/kg, route intravenous. Particulars: read-out: Drug uptake. In a few lines: as §2
The target in data set [10] is Histamine H1 receptor (Homo sapiens, UniProt P35367). Kind of data set: Inhibition of histamine H1 receptor.
The target in data set [11] is Histamine H2 receptor (Homo sapiens, UniProt P25021). The data set can be described thus: Inhibition of histamine H2 receptor.
Data set [12] relates to LLC-PK1. The data set can be described thus: Ratio of permeability from basolateral to apical over apical to basolateral side of pig LLC-PK1 cells transfected with human MDR1 by P-gp transport assay. It counts as ADME, cell-based, Sus scrofa. In a few lines:
as §4

In data set [13] the target is Voltage-gated inwardly rectifying potassium channel KCNH2 (Homo sapiens, UniProt Q12809). The data set can be described thus: Displacement of [35S]N-[(4R)-1'-[(2R)-6-cyano-1,2,3,4-tetrahydro-2-naphthalenyl]-3,4-dihydro-4-hydroxyspiro[2H-1-benzopyran-2,4'-piperidin]-6-yl]methanesulfonamide from human ERG in HEK293 cells. It counts as cell-based. In general terms: Loss of bound radioactivity is the signal in a displacement assay; it reports binding, not function.

A short description of data set [14]: Volume of distribution at steady state in Sprague-Dawley rat at 1 mg/kg, iv. Details: dose 1 mg/kg, route intravenous. To be noted: in vivo, read-out: Vdss. It counts as ADME, organism-based. The essentials: as §3
A short description of data set [15]: Cmax in Sprague-Dawley rat at 3 mg/kg, po. The class given is ADME, organism-based. Particulars: in vivo. Further details: dose 3 mg/kg, route oral. In a few lines: as §3
Data set [16] concerns Brain. Kind of data set: Drug concentration in Sprague-Dawley rat brain at 10 mg/kg, po after 2 hrs. To be noted: in vivo. It counts as ADME, organism-based. Further details: dose 10 mg/kg, route oral. The essentials: (§5)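 SD rats, n = 3 (mean), dosed orally at 10 mg/kg. Plasma, brain and cerebrospinal fluid levels measured at 2 h post-dose; brain expressed as nmol/g, plasma and CSF as µM.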

Data set [17] can be described thus: Tmax in Sprague-Dawley rat at 3 mg/kg, po. It counts as ADME, organism-based. Details: dose 3 mg/kg, route oral. Particulars: in vivo. The essentials:
as §3

Data set [18] can be described thus: Half life in Sprague-Dawley rat at 3 mg/kg, po. The class given is ADME, organism-based. Further details: dose 3 mg/kg, route oral. Particulars: in vivo. The essentials:
as §3

A short description of data set [19]: Half life in Sprague-Dawley rat at 1 mg/kg, iv. It counts as ADME, organism-based. Details: dose 1 mg/kg, route intravenous. To be noted: in vivo. The essentials:
as §3

A short description of data set [20]: Plasma concentration in Sprague-Dawley rat at 10 mg/kg, po after 2 hrs. The class given is ADME, organism-based. Further details: dose 10 mg/kg, route oral. Particulars: read-out: Drug uptake. In a few lines: as §5
Data set [21] is described as follows: Drug concentration in Sprague-Dawley rat cerebrospinal fluid at 10 mg/kg, po after 2 hrs. It counts as ADME, organism-based. Details: dose 10 mg/kg, route oral. To be noted: read-out: Drug uptake. In a few lines:
as §5

Data set [22] is described as follows: Bioavailability in Sprague-Dawley rat at 3 mg/kg, po. It counts as ADME, organism-based. Particulars: in vivo. The essentials:
as §3

Histamine H3 receptor, sequence (Q9Y5N1 whole entry): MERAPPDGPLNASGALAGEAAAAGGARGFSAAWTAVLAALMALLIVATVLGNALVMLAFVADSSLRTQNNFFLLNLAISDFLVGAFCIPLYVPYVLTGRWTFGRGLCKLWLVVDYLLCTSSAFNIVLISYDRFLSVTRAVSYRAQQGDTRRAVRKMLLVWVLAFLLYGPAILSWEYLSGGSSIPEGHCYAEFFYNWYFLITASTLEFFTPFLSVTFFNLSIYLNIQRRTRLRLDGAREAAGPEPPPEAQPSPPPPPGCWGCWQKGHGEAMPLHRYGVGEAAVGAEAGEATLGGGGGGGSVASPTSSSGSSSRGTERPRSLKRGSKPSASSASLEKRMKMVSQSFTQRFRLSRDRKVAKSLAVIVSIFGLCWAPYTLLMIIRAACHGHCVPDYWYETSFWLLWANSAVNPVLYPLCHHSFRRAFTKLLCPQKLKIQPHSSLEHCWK
Histamine H4 receptor, sequence (Q9H3N8 whole entry): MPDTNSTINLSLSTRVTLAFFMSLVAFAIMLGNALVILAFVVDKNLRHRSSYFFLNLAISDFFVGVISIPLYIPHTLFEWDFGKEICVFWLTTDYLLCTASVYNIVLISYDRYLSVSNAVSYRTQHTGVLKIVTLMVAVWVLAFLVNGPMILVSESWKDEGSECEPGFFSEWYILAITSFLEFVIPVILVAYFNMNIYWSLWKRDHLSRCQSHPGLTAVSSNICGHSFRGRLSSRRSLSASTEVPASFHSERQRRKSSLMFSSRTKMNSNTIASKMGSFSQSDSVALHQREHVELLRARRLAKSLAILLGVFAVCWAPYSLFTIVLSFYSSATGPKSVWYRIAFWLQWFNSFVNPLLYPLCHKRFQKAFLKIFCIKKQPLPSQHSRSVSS
Histamine H1 receptor, sequence (P35367 whole entry): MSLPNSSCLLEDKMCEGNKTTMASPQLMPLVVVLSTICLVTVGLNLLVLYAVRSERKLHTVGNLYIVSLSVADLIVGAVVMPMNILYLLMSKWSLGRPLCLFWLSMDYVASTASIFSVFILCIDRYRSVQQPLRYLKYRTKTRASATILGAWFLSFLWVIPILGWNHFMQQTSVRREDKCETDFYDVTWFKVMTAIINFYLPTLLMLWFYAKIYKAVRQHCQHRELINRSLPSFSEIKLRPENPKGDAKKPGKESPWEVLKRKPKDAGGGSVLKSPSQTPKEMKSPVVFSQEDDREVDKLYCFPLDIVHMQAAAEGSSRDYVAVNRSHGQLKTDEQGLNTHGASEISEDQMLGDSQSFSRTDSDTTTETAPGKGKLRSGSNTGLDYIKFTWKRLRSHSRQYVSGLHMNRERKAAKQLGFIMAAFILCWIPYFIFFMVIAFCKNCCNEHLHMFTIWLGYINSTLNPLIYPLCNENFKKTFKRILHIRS
Histamine H2 receptor, sequence (P25021 whole entry): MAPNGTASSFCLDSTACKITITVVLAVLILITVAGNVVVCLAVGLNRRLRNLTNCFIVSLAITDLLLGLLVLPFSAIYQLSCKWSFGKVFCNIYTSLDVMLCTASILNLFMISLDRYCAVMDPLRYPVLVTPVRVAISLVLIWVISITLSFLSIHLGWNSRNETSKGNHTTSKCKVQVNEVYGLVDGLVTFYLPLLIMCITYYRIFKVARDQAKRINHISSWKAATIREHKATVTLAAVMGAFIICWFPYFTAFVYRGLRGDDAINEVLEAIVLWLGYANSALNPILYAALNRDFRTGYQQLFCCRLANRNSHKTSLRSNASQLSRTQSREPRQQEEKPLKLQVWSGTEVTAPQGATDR
Voltage-gated inwardly rectifying potassium channel KCNH2, sequence (Q12809 whole entry): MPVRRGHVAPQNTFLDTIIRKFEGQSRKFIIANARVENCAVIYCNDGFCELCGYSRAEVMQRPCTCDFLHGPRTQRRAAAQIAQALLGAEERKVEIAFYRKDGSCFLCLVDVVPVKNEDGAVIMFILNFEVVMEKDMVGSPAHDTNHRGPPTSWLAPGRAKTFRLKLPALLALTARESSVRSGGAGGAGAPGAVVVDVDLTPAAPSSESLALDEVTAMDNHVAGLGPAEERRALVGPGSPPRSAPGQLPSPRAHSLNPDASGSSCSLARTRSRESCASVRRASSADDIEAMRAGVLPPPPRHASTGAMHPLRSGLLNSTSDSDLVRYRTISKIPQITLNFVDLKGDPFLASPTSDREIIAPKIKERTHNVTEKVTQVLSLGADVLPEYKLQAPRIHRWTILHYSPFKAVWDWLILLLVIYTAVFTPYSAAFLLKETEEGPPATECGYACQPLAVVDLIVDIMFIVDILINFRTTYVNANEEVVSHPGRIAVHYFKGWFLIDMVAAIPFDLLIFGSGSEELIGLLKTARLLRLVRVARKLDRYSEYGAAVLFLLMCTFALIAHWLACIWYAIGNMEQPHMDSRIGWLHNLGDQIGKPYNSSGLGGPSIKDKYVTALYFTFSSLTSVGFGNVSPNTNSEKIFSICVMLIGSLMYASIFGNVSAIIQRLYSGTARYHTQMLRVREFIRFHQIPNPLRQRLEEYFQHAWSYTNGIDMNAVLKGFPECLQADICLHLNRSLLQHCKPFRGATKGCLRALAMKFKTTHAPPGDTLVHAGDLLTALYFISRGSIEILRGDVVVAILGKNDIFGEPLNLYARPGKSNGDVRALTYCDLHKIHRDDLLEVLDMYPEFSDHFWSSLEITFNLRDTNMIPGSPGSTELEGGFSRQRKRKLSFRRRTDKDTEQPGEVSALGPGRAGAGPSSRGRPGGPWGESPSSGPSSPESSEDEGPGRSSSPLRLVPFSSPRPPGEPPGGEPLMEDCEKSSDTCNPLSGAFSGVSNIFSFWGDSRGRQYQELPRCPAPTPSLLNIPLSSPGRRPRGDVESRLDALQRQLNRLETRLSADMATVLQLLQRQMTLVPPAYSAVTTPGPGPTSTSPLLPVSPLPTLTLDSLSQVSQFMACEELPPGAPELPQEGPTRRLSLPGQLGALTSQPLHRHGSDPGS

As a reminder, the IC50 is the concentration that gives 50% inhibition. Consider `COc1cccc2c1[C@]1(CC[C@@H](C(=O)N(C)CCN3CCCCC3)CC1)OC2=O`, for which the IC50 in data set [1] is 0.0036 µM. By clearance is commonly meant the rate of elimination divided by the concentration. Read a low clearance as inefficient removal. In the case of `CN(CCN1CCCCC1)C(=O)[C@H]1CC[C@@]2(CC1)OC(=O)c1ccccc12`, the CLhep predicted is 59 mL/min/kg in data set [2] and 18 mL/min/kg in data set [8]. The concentration at 10 min came out at 1500 nM in data set [3] and 370 nM in [9]. Further, in [4], the clearance turned out to be 97 mL/min/kg. Further, the IC50 in data set [1] is 0.00072 µM; in [5] it was > 10 µM; in data set [10], > 10 µM; in data set [11] it was > 10 µM; in [13], > 10 µM. The Ratio in data set [6] is reported as 2; in [12] it was 1.2. Also, in data set [7], the Drug uptake is reported as 2.4 nmol/g.

With `CN(CCN1CCCCC1)C(=O)N1CCC(Cc2ccccc2)CC1`, the IC50 in [1] came out at 0.393 µM. The same measure, in the same setting: the figure for `CN(CCN1CCCCC1)C(=O)N1CCC(c2ccc3ccccc3c2)CC1` is 0.11 µM; for `CN(CCN1CCCCC1)C(=O)N1CCN(c2cccc(Cl)c2)CC1` it is 0.297 µM. Turning to `CN(CCN1CCCCC1)C(=O)N1CCC2(CC1)CC(=O)c1ccccc1O2`, the IC50 in [1] was found to be 0.068 µM.

With `CN(CCN1CCCCC1)C(=O)N1CCC2(CC1)OCc1ccccc12`, the IC50 in data set [1] amounted to 0.387 µM. With `CN(CCN1CCCCC1)C(=O)N1CCC2(CC1)CC(=O)c1ccccc12`, the IC50 in data set [1] is 0.043 µM.

On to `CN(CCN1CCCCC1)C(=O)N1CCC(c2cccc3ccccc23)CC1`, for which the IC50 in [1] amounted to 0.343 µM. Same read-out and setting: in the case of `CN(CCN1CCCCC1)C(=O)N1CCN(c2ccccc2Cl)CC1` it was > 1 µM; in that of `CN(CCN1CCCCC1)C(=O)N1CCC2(CC1)OC(=O)c1ccccc12`, 0.021 µM. Consider `CN(CCN1CCCCC1)C(=O)N1CCC2(CC1)c1ccccc1C(=O)N2C`, for which the IC50 in data set [1] was determined as 0.045 µM. Still for that read-out and setting: in the case of `CN(CCN1CCCCC1)C(=O)N1CCN(c2ccc(Cl)cc2)CC1` it was 0.16 µM. With `CN(CCN1CCCCC1)C(=O)N1CCC2(CC1)NC(=O)c1ccccc12`, in data set [1], the IC50 was 0.053 µM. The same measure, in the same setting: in the case of `CN(CCN1CCCCC1)C(=O)N1CCC(c2ccccc2)(c2ccccc2)CC1` it was 0.098 µM; in that of `CN(CCN1CCCCC1)C(=O)N1CCC2(CC1)NC(=O)Cc1ccccc12`, 0.783 µM. The same measure, in the same setting: in the case of `CN(CCN1CCCCC1)C(=O)N1CCC(C#N)(c2ccccc2)CC1` it was 0.267 µM; in that of `CN(CCN1CCCCC1)C(=O)N1CCC2(CC1)OC(=O)Nc1ccccc12`, > 1 µM; in that of `COc1ccc2c(c1)[C@]1(CC[C@@H](C(=O)N(C)CCN3CCCCC3)CC1)OC2=O`, 0.018 µM. Same read-out and setting: in the case of `CN(CCN1CCCCC1)C(=O)N1CCC2(CC1)Cc1ccccc1C(=O)O2` it was 0.38 µM; in that of `CN(CCN1CCCCC1)C(=O)N1CCC(c2ccccc2)CC1`, 0.893 µM. As a reminder, the Cmax is the peak of the concentration-time curve. As a reminder, the Tmax is the time from dosing to the highest level. As usually defined, the half-life is how long it takes for the measured level to halve. Low values mean fast loss, high ones slow loss. Usually bioavailability stands for the share of a dose that reaches the circulation, judged against a reference dose that is usually intravenous. A lower bioavailability goes with little systemic uptake. Consider `COc1ccc2c(c1)C(=O)O[C@]21CC[C@H](C(=O)N(C)CCN2CCCCC2)CC1`, for which, in data set [14], the Vd was found to be 7.2 L/kg. Moreover, the CLhep predicted was 54 mL/min/kg in data set [2] and 18 mL/min/kg in data set [8]. The peak level in data set [15] (Cmax) was 60 nM. In addition, the Drug uptake in data set [16] is reported as 0.48 nmol/g. The Tmax in data set [17] is 0.3 h. The compound further yielded a clearance in data set [4] of 74 mL/min/kg. For the same compound, the IC50 in [1] was 0.00054 µM; in [5], > 10 µM; in [10], > 10 µM; in [11], > 10 µM. Also, the half-life in data set [18] and in [19] was 1.4 h in each case. For the same compound, the concentration at 2 h amounted to 270 nM in data set [20] and 58 nM in data set [21]. In data set [22], the bioavailability was determined as 7%. Consider `CN(CCN1CCCCC1)C(=O)N1CCC2(CC1)NC(=O)c1ccccc1N2`, for which the IC50 in [1] was 0.56 µM.

Consider `CN(CCN1CCCCC1)C(=O)N1CCc2ccccc2C1`, for which the IC50 in [1] stood at 0.68 µM.

As for `CN(CCN1CCCCC1)C(=O)N1CCC2(CC1)Cc1ccccc1C2`, the IC50 in data set [1] was 0.53 µM.

`CN(CCN1CCCCC1)C(=O)N1CCC(C(=O)c2ccccc2)CC1`: in data set [1], the IC50 amounted to 0.237 µM. The same measure, in the same setting: in the case of `CN(CCN1CCCCC1)C(=O)N1CCC(O)(c2ccccc2)CC1` it was > 1 µM; in that of `CN(CCN1CCCCC1)C(=O)N1CCN(c2ccccc2)CC1`, 0.506 µM; in that of `CN(CCN1CCCCC1)C(=O)N1CCC(C(C)(C)C)CC1`, > 1 µM.
